According to ChEMBL document CHEMBL2086320, “New synthetic inhibitors of fatty acid synthase with anticancer activity” (J Med Chem, 2012):
The source made the active and inactive calls. The calls are words filed in the database; no cut-off is given here.

Legend:
[1] = test system: SK-BR-3; assay: Cytotoxicity against human SKBR3 cells after 48 hrs by MTT assay; type: functional, cell-based; conditions: SK-BR-3, 48 h
Summary of the method: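 MTT colorimetric assay: cells seeded at 5 or 7 x 10³ cells/well, attached overnight, then given fresh medium with a range of compound concentrations for 48 h at 37 °C, 5% CO2. MTT added for 3 h, formazan dissolved in DMSO, absorbance read at 570 or 540 nm. IC50 as mean±SEM from at least two independent experiments in duplicate or triplicate.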

[2] = biological target: Fatty acid synthase (Homo sapiens) (UniProt P49327); assay: Inhibition of FASN in human SK-BR-3 cells assessed as oxidation of NADPH at 26 uM after 24 hrs by Spectrophotometric analysis relative to control; type: cell-based
[3] = biological target: Fatty acid synthase (Homo sapiens) (UniProt P49327); assay: Inhibition of FASN in human SK-BR-3 cells assessed as oxidation of NADPH at 39 uM after 24 hrs by Spectrophotometric analysis relative to control; type: cell-based
[4] = biological target: Fatty acid synthase (Homo sapiens) (UniProt P49327); assay: Inhibition of FASN in human SK-BR-3 cells assessed as oxidation of NADPH at 31 uM after 24 hrs by Spectrophotometric analysis relative to control; type: cell-based
[5] = biological target: Fatty acid synthase (Homo sapiens) (UniProt P49327); assay: Inhibition of FASN in human SK-BR-3 cells assessed as oxidation of NADPH at 25 uM after 24 hrs by Spectrophotometric analysis relative to control; type: cell-based
[6] = biological target: Fatty acid synthase (Homo sapiens) (UniProt P49327); assay: Inhibition of FASN in human SK-BR-3 cells assessed as oxidation of NADPH at 42 uM after 24 hrs by Spectrophotometric analysis relative to control; type: cell-based
[7] = biological target: Fatty acid synthase (Homo sapiens) (UniProt P49327); assay: Inhibition of FASN in human SK-BR-3 cells assessed as oxidation of NADPH at 47 uM after 24 hrs by Spectrophotometric analysis relative to control; type: cell-based
[8] = biological target: Receptor tyrosine-protein kinase erbB-2 (Homo sapiens) (UniProt P04626); assay: Inhibition of HER2 phosphorylation in human SK-BR-3 cells after 6 hrs by Western blot analysis; type: cell-based; conditions: concentration not given here
Summary of the method: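 SK-Br3 cells treated for 6, 12 or 24 h, harvested with trypsin-EDTA, lysed in Tris-HCl pH 7.5/EDTA/NaCl/PMSF buffer at 4 °C. Equal protein run on 3-8% SDS-PAGE and transferred to nitrocellulose. Membranes probed overnight at 4 °C with anti-phospho-HER2 mouse monoclonal, then peroxidase secondary and chemiluminescence. Re-probed for β-actin as loading control. Gels are representative of at least two independent experiments.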

[9] = biological target: Fatty acid synthase (Homo sapiens) (UniProt P49327); assay: Inhibition of FASN in human SK-BR-3 cells assessed as oxidation of NADPH at 17 uM after 24 hrs by Spectrophotometric analysis relative to control; type: cell-based
[10] = biological target: Fatty acid synthase (Homo sapiens) (UniProt P49327); assay: Inhibition of FASN in human SK-BR-3 cells assessed as oxidation of NADPH at 78 uM after 24 hrs by Spectrophotometric analysis relative to control; type: cell-based
[11] = biological target: Fatty acid synthase (Homo sapiens) (UniProt P49327); assay: Inhibition of FASN in human SK-BR-3 cells assessed as oxidation of NADPH at 76 uM after 24 hrs by Spectrophotometric analysis relative to control; type: cell-based
[12] = biological target: Fatty acid synthase (Homo sapiens) (UniProt P49327); assay: Inhibition of FASN in human SK-BR-3 cells assessed as oxidation of NADPH at 5 uM after 24 hrs by Spectrophotometric analysis relative to control; type: cell-based
[13] = biological target: Fatty acid synthase (Homo sapiens) (UniProt P49327); assay: Inhibition of FASN in human SK-BR-3 cells assessed as oxidation of NADPH at 36 uM after 24 hrs by Spectrophotometric analysis relative to control; type: cell-based
[14] = biological target: Fatty acid synthase (Homo sapiens) (UniProt P49327); assay: Inhibition of FASN in human SK-BR-3 cells assessed as oxidation of NADPH at 41 uM after 24 hrs by Spectrophotometric analysis relative to control; type: cell-based
[15] = biological target: Fatty acid synthase (Homo sapiens) (UniProt P49327); assay: Inhibition of FASN in human SK-BR-3 cells assessed as oxidation of NADPH at 8 uM after 24 hrs by Spectrophotometric analysis relative to control; type: cell-based
[16] = biological target: Fatty acid synthase (Homo sapiens) (UniProt P49327); assay: Inhibition of FASN in human SK-BR-3 cells assessed as oxidation of NADPH at 22 uM after 24 hrs by Spectrophotometric analysis relative to control; type: cell-based
[17] = biological target: Fatty acid synthase (Homo sapiens) (UniProt P49327); assay: Inhibition of FASN in human SK-BR-3 cells assessed as oxidation of NADPH at 28 uM after 24 hrs by Spectrophotometric analysis relative to control; type: cell-based
[18] = biological target: Fatty acid synthase (Homo sapiens) (UniProt P49327); assay: Inhibition of FASN in human SK-BR-3 cells assessed as oxidation of NADPH at 23 uM after 24 hrs by Spectrophotometric analysis relative to control; type: cell-based

Chain of Fatty acid synthase (Homo sapiens) (P49327 whole entry, looked up): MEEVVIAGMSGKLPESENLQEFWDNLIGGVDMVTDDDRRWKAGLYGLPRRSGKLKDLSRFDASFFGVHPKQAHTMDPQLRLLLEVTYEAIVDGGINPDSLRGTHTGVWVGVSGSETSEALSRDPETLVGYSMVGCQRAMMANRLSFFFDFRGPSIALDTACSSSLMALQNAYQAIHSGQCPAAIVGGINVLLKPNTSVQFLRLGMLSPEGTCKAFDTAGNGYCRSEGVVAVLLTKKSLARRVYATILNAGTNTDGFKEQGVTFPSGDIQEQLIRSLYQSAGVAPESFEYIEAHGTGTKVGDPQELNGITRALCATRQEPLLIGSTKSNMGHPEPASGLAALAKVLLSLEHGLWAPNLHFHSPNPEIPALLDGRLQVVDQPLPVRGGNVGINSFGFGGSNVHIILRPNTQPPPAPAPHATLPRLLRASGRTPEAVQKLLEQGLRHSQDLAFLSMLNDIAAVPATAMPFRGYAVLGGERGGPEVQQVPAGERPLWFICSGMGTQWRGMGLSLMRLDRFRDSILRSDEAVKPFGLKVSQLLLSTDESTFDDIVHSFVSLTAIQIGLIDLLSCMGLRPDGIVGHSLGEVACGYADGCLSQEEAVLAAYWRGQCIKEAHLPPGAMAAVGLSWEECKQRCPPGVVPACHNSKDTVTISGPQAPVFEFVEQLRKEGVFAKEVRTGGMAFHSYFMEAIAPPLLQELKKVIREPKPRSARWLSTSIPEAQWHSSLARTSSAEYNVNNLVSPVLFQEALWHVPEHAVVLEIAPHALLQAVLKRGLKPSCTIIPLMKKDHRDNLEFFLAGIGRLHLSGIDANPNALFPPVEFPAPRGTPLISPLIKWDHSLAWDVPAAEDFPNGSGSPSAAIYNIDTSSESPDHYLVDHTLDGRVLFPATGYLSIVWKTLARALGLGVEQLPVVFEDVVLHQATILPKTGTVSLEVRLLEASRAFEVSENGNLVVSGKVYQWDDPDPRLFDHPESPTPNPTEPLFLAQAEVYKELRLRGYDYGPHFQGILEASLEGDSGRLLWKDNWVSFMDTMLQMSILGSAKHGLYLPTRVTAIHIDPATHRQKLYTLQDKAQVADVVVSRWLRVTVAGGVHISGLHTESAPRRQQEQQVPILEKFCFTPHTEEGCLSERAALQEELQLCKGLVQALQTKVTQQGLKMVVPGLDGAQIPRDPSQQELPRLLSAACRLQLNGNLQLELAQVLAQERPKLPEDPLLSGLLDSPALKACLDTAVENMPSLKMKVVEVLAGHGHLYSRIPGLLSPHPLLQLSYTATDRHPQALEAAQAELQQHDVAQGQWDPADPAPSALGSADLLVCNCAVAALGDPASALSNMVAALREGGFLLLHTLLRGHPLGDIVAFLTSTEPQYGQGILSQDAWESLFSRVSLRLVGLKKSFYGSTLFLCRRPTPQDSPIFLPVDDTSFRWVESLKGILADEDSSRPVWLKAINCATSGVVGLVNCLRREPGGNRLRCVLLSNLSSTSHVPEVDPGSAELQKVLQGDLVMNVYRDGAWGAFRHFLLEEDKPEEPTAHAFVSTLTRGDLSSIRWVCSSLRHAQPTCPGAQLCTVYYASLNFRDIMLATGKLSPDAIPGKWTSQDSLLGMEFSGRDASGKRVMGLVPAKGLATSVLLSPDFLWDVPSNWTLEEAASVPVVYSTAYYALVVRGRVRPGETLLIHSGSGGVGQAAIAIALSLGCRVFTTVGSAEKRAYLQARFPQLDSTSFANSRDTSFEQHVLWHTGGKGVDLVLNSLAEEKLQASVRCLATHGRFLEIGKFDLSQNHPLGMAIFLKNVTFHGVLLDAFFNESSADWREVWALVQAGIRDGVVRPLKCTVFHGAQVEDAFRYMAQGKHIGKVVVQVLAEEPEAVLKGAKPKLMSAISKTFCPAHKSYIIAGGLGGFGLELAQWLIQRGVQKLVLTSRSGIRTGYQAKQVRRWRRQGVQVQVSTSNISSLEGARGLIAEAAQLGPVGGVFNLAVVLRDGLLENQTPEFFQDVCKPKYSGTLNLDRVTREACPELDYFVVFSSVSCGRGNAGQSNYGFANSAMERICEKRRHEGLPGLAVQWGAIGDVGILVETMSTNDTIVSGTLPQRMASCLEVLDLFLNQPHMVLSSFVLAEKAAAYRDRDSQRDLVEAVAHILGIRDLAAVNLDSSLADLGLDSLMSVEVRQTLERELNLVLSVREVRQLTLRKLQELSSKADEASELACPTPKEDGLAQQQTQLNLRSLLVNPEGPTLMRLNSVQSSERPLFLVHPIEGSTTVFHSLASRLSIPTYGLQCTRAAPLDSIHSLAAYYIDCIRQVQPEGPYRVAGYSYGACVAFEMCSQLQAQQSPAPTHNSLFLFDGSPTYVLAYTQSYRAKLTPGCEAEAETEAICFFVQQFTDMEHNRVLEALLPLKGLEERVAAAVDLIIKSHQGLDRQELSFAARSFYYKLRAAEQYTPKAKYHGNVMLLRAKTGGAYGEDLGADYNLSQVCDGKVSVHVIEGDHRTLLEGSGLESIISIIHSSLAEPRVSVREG
Chain of Receptor tyrosine-protein kinase erbB-2 (Homo sapiens) (P04626 whole entry): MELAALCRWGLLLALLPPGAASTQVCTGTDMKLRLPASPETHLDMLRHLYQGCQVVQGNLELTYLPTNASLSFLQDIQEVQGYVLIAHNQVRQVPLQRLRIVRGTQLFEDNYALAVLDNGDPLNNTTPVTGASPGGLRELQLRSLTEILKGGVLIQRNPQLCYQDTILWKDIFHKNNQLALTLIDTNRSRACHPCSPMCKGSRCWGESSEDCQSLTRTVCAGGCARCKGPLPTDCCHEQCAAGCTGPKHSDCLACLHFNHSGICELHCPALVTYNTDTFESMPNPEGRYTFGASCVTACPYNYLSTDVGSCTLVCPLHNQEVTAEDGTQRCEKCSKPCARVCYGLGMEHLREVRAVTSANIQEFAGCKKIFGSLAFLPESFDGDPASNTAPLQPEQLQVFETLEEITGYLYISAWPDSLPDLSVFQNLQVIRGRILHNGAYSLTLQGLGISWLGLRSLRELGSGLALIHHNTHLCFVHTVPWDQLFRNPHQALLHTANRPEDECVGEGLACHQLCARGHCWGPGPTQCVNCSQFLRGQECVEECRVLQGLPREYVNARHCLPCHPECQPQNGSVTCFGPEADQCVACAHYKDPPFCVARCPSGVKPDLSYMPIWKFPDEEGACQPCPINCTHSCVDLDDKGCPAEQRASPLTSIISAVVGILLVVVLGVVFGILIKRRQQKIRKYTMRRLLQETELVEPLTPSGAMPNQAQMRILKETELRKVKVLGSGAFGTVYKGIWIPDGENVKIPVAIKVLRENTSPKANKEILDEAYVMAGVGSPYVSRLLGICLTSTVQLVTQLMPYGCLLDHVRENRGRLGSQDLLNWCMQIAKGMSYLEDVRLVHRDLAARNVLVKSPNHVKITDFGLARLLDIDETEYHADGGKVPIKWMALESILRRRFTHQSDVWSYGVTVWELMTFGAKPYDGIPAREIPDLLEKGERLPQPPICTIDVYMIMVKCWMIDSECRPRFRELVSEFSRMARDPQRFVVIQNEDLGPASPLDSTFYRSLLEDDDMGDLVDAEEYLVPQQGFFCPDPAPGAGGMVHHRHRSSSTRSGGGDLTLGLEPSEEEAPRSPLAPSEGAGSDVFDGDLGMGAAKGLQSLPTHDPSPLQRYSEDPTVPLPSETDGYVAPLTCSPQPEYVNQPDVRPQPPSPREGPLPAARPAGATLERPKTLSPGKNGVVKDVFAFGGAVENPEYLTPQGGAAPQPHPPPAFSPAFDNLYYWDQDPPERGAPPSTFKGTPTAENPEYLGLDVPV

## O=C(Oc1cccc2c(OC(=O)c3cc(O)c(O)c(O)c3)cccc12)c1cc(O)c(O)c(O)c1
[1]
  IC50: 26 µM
[2]
  inhibition: 30%

## O=C(Oc1ccc2c(OC(=O)c3cc(O)c(O)c(O)c3)cccc2c1)c1cc(O)c(O)c(O)c1
[1]
  IC50: 39 µM
[3]
  inhibition: inactive

## O=C(Oc1cc(OC(=O)c2cc(O)c(O)c(O)c2)c2ccccc2c1)c1cc(O)c(O)c(O)c1
[1]
  IC50: 21 µM

## O=C(Oc1cc2c(c(OC(=O)c3cc(O)c(O)c(O)c3)c1)CCCC2)c1cc(O)c(O)c(O)c1
[1]
  IC50: 31 µM
[4]
  inhibition: inactive

## O=C(OCCOC(=O)c1cc(O)c(O)c(O)c1)c1cc(O)c(O)c(O)c1
[1]
  IC50: > 150 µM

## O=C(O[C@@H]1CCCC[C@H]1OC(=O)c1cc(O)c(O)c(O)c1)c1cc(O)c(O)c(O)c1 (relative stereo)
[1]
  IC50: > 150 µM

## O=C(Oc1ccc(OC(=O)c2cc(O)c(O)c(O)c2)cc1)c1cc(O)c(O)c(O)c1
[1]
  IC50: 25 µM
[5]
  inhibition: inactive

## O=C(Oc1cccc(OC(=O)c2cc(O)c(O)c(O)c2)c1)c1cc(O)c(O)c(O)c1
[1]
  IC50: 42 µM
[6]
  inhibition: inactive

## O=C(Oc1ccc2cccc(OC(=O)c3cc(O)c(O)c(O)c3)c2c1)c1cc(O)c(O)c(O)c1
[1]
  IC50: 47 µM
[7]
  inhibition: inactive

## O=C(O[C@@H]1Cc2c(O)cc(O)cc2O[C@@H]1c1cc(O)c(O)c(O)c1)c1cc(O)c(O)c(O)c1 [EPIGALOCATECHIN GALLATE]
[8]
  inhibition: 18%
[1]
  IC50: 149 µM

## O=C(Oc1ccc(OC(=O)c2cc(O)c(O)c(O)c2)c(-c2ccccc2)c1)c1cc(O)c(O)c(O)c1
[1]
  IC50: 17 µM
[9]
  inhibition: inactive

## O=C(Oc1cccc2cccc(OC(=O)c3cc(O)c(O)c(O)c3)c12)c1cc(O)c(O)c(O)c1
[1]
  IC50: 78 µM
[10]
  inhibition: inactive

## O=C(Oc1cc2ccccc2cc1OC(=O)c1cc(O)c(O)c(O)c1)c1cc(O)c(O)c(O)c1
[1]
  IC50: 76 µM
[11]
  inhibition: 31%

## O=C(Oc1ccccc1OC(=O)c1cc(O)c(O)c(O)c1)c1cc(O)c(O)c(O)c1
[1]
  IC50: 125 µM

## O=C(Oc1ccc2cc(OC(=O)c3cc(O)c(O)c(O)c3)ccc2c1)c1cc(O)c(O)c(O)c1
[1]
  IC50: 5 µM
[12]
  inhibition: inactive

## COC(=O)c1cc(OC(=O)c2cc(O)c(O)c(O)c2)ccc1OC(=O)c1cc(O)c(O)c(O)c1
[1]
  IC50: 36 µM
[13]
  inhibition: 43%

## O=C(Oc1ccc(OC(=O)c2cc(O)c(O)c(O)c2)c2c1CCCC2)c1cc(O)c(O)c(O)c1
[14]
  inhibition: inactive
[1]
  IC50: 41 µM

## O=C(Oc1ccc2ccc(OC(=O)c3cc(O)c(O)c(O)c3)cc2c1)c1cc(O)c(O)c(O)c1
[1]
  IC50: 26 µM
[2]
  inhibition: inactive

## O=C(O[C@H]1CC[C@H](OC(=O)c2cc(O)c(O)c(O)c2)c2ccccc21)c1cc(O)c(O)c(O)c1
[1]
  IC50: 42 µM
[6]
  inhibition: 41%

## COc1cc(OC(=O)c2cc(O)c(O)c(O)c2)ccc1OC(=O)c1cc(O)c(O)c(O)c1
[1]
  IC50: 8 µM
[15]
  inhibition: inactive

## O=C(O[C@H]1CCCC[C@H]1OC(=O)c1cc(O)c(O)c(O)c1)c1cc(O)c(O)c(O)c1
[1]
  IC50: > 150 µM

## O=C(O[C@H]1CC[C@@H](OC(=O)c2cc(O)c(O)c(O)c2)c2ccccc21)c1cc(O)c(O)c(O)c1
[1]
  IC50: 22 µM
[16]
  inhibition: inactive

## COC(=O)c1cc(OC(=O)c2cc(O)c(O)c(O)c2)c2ccccc2c1OC(=O)c1cc(O)c(O)c(O)c1
[1]
  IC50: 28 µM
[17]
  inhibition: inactive

## O=C(Oc1ccc(OC(=O)c2cc(O)c(O)c(O)c2)c2ccccc12)c1cc(O)c(O)c(O)c1
[1]
  IC50: 29 µM

## O=C(Oc1ccc2ccccc2c1OC(=O)c1cc(O)c(O)c(O)c1)c1cc(O)c(O)c(O)c1
[1]
  IC50: 74 µM

## Cc1cc(OC(=O)c2cc(O)c(O)c(O)c2)ccc1OC(=O)c1cc(O)c(O)c(O)c1
[1]
  IC50: 23 µM
[18]
  inhibition: inactive
